The nature of data set [1]: Drug metabolism in human liver microsomes assessed as sulfate conjugate formation at 50 uM in presence of UDPGA after 60 mins by LC-ESI-MS analysis. It counts as ADME, microsome. The note with it: 1 h.
For data set [2], the target named is Transient receptor potential cation channel subfamily V member 1 (Homo sapiens, UniProt Q8NER1). As to the kind of experiment: Antagonist activity at TRPV1 (unknown origin) expressed in human SH-SY5Y cells assessed as inhibition of capsaicin-induced calcium increase after 25 mins by Fluo-4 NW dye-based fluorescence assay. The format is cell-based.
Data set [3] in a line: Drug metabolism in human liver S9 fraction assessed as residual substrate levels at 50 uM up to 60 mins by HPLC-UV analysis. It counts as ADME, subcellular. The note with it: read-out: Stability.
In data set [4] the target is Transient receptor potential cation channel subfamily V member 1 (Rattus norvegicus) (UniProt O35433). Put plainly: Modulatory activity against TRPV1 in Wistar rat neonatal dorsal root ganglia assessed as reduction in capsaicin-evoked action potential by measuring mean spike frequency ratio (P2/P1) at 10 uM by microelectrode array analysis (reference value: 0.87 +/- 0.04). The procedure, abridged: (§1)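 Capsaicin-evoked action potential firing recorded with test agent at 10 µM. Response expressed as the P2/P1 mean spike frequency ratio.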

For data set [5] the target is unchanged. As to the kind of experiment: Modulatory activity against TRPV1 in Wistar rat neonatal dorsal root ganglia assessed as inhibition of capsaicin-evoked action potential at 10 uM by microelectrode array analysis relative to control. The procedure, abridged: as §1
The nature of data set [6]: Drug metabolism in human HaCaT cells assessed as residual substrate levels at 25 uM up to 240 mins by HPLC-UV analysis. The format is ADME, cell-based. To be noted: read-out: Stability.
Data set [7] concerns Mus musculus. Put plainly: Analgesic activity in CFA-induced thermal hyperalgesia C57BL/6 mouse model assessed as reduction in CFA-induced ipsilateral paw withdrawal latency at 3 mg/kg, iv treated at 24 hrs post CFA injection measured at 60 to 90 mins post dose. It counts as functional, organism-based.
Data set [8] deals with Mus musculus. As to the kind of experiment: Effect on thermal nociception of the contralateral paw in CFA-induced thermal hyperalgesia C57BL/6 mouse model at 1 to 10 mg/kg, iv treated at 24 hrs post CFA injection. It counts as ADME, organism-based. The note with it: in vivo.
Data set [9] addresses T1, Liver carboxylesterase 1 (CE1) (Homo sapiens, UniProt P23141).
T1 sequence (P23141 whole entry): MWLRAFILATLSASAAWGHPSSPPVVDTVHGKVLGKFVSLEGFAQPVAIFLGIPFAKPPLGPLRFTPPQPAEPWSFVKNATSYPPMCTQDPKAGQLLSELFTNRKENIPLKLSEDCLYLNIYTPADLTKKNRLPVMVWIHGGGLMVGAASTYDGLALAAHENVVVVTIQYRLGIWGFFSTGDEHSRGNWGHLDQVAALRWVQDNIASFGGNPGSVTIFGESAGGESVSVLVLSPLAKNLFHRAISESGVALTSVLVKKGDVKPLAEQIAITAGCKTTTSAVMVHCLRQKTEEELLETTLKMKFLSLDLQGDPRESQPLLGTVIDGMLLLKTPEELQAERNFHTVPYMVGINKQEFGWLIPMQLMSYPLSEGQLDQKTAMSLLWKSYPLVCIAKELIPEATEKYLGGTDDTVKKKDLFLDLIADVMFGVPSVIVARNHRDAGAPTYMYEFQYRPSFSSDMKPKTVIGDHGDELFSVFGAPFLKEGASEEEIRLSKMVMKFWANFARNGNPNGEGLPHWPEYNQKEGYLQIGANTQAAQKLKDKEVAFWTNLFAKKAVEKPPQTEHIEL
Put plainly: Drug metabolism assessed as recombinant human CE1-mediated compound hydrolysis by measuring compound half life at 50 uM up to 30 mins by LC-UV analysis. The format is ADME. The procedure, abridged: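 Recombinant human carboxylesterase isoforms 1 and 2 were each incubated with the test ester. Hydrolysis was followed by HPLC-UV, tracking the disappearance of the substrate over incubation time relative to the initial amount. Chromatograms were also checked for peaks of the expected hydrolysis metabolites.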

The nature of data set [10]: Drug metabolism in human liver cytosol assessed as glucuronide metabolite formation at 50 uM in presence of UDPGA after 60 mins by LC-ESI-MS analysis. The format is ADME, subcellular. The note with it: 1 h.
The subject of data set [11] is Mus musculus. As to the kind of experiment: Analgesic activity in CFA-induced thermal hyperalgesia C57BL/6 mouse model assessed as reduction in latency time required to elicit paw withdrawal in response to radiant heat applied to the plantar surface of a hind paw at 10 to 100 ug administered as intraplantar injection treated at 24 hrs post CFA injection measured at 90 mins post dose. The format is functional, organism-based.

Data set [12] deals with Mus musculus. As to the kind of experiment: Antipruritic activity in C57BL/6 mouse histaminergic pruritus model assessed as reduction in licking behavior at 100 ug administered as intraplantar injection pretreated for 30 mins followed by histamine addition measured 10 to 20 mins post histamine instillation. The format is functional, organism-based.
The nature of data set [13]: Drug metabolism in human liver microsomes assessed as glucuronide metabolite formation at 50 uM in presence of UDPGA after 60 mins by LC-ESI-MS analysis. The format is ADME, microsome. To be noted: 1 h. A general note: Liver microsomes are a subcellular fraction often used to study metabolism.

The source made the active and inactive calls.

For orientation: IC50 means the concentration at which inhibition is half-maximal. The term inhibition denotes how much of the control response was suppressed. In general, half-life refers to the time needed for the level to fall by half in the phase considered.

Sequence of Transient receptor potential cation channel subfamily V member 1 (Rattus norvegicus) (O35433 whole entry): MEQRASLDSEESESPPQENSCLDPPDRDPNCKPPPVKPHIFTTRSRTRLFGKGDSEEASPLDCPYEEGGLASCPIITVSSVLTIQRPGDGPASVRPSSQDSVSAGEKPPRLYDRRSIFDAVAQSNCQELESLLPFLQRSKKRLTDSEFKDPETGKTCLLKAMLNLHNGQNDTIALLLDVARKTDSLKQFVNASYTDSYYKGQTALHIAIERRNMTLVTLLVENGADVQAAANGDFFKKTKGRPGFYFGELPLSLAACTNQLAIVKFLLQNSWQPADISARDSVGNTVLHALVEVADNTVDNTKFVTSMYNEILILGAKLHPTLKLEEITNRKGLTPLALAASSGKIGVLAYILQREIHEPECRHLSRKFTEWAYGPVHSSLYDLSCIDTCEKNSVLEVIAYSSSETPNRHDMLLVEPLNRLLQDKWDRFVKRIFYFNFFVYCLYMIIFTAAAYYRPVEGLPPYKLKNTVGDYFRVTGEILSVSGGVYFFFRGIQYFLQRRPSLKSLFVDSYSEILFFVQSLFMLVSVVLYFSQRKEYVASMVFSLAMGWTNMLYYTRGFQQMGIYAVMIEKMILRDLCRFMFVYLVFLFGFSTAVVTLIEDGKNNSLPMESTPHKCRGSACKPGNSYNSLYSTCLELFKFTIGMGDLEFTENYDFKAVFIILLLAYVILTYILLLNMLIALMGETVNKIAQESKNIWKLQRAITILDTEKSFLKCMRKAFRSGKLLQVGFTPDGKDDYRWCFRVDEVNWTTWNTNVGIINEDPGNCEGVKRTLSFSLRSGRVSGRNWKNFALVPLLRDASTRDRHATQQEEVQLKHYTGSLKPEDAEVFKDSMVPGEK
Sequence of Transient receptor potential cation channel subfamily V member 1 (Q8NER1 whole entry): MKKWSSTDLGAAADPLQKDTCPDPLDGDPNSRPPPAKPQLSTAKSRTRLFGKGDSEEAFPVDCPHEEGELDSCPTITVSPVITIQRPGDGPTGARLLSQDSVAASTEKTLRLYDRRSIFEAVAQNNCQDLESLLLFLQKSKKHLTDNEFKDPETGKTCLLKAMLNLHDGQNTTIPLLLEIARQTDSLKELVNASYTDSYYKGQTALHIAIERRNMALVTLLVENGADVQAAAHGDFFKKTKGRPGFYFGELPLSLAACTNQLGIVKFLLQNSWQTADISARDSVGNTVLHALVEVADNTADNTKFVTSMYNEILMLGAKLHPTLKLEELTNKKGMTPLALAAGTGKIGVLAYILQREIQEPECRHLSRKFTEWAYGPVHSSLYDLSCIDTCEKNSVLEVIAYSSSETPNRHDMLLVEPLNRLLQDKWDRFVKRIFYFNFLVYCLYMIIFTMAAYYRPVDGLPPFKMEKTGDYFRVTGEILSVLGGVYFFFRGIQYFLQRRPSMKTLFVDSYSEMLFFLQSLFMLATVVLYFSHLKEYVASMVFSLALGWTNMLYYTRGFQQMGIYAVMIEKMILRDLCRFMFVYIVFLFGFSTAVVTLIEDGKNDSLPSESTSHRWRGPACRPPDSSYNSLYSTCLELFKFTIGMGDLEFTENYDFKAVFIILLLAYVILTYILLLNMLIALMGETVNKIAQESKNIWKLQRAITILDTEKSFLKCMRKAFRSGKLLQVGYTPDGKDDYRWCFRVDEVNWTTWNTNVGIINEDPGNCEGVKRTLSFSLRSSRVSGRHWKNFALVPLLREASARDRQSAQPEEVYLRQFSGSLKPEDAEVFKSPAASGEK

Consider `CCCCCCCCCCCC(=O)OCC(=O)NCc1cc(OC)c(O)cc1I`, for which the Drug metabolism entry in data set [1], in data set [10] and in data set [13] was “Metabolite_Notdetected” throughout. Further, the 50% inhibitory concentration (IC50) in [2] came out at 930 nM. Besides, the remaining at 1 h, 50 µM in data set [3] was 0%. Further, the Ratio in [4] amounted to 0.53. Besides, in data set [5], the inhibition came out at 43%. For the same molecule, the remaining at 4 h, 25 µM in [6] is 98.6%. Besides, the outcome in the data set on Mus musculus [7], in the data set with Mus musculus [11] and in the data set on Mus musculus [12] was Active. Besides, the Activity entry in the data set on Mus musculus [8] was “Non-Toxic”. Besides, the half-life at 50 µM in [9] was found to be 27.2 min.

(Values after ChEMBL document CHEMBL4219255, “Targeting Transient Receptor Potential Vanilloid 1 (TRPV1) Channel Softly: The Discovery of Passerini Adducts as a Topical Treatment for Inflammatory Skin Disorders” (J Med Chem, 2018).)
